According to ChEMBL document CHEMBL4680199, “Synthesis and in vitro evaluation of new 5-substituted 6-nitroimidazooxazoles as antikinetoplastid agents” (Eur J Med Chem, 2020):

How the values were obtained:
Trypanosoma cruzi = assay: Antitrypanosomal activity against Trypanosoma cruzi CL amastigotes overexpressing tdTomato red fluorescent protein infected in gamma-irradiated African green monkey Vero cells assessed as reduction in parasite growth measured 3 days post-infection by fluorescence assay; format: functional, organism-based; conditions: light or radiation study, 72 h
Leishmania donovani = assay: Antileishmanial activity against Leishmania donovani MHOM/IN/00/DEVI promastigotes measured after 72 hrs by MTT assay; format: functional, organism-based
Method in brief: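 Log-phase promastigotes were grown in Schneider's medium with 20% FCS, 2 mM L-glutamine and penicillin/streptomycin, and seeded at 10⁶ parasites/mL. Compounds in DMSO (final <0.5% v/v) were tested in duplicate for 72 h at 27 °C. MTT was added for 4 h, the reaction was stopped with 50% isopropanol/10% SDS, and A570 was read. IC50 relative to control was fitted by non-linear regression; mean of ≥3 independent experiments.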

[1] = Cytotoxicity against CHO cells assessed as reduction in cell viability after 24 hrs by MTT assay; format: cell-based, Cricetulus griseus; conditions: chinese hamster
Method in brief: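 Cells in complete RPMI (10% FCS, L-glutamine, penicillin/streptomycin) were allowed to adhere for 24 h at 37 °C in 5% CO₂. Compounds in DMSO (final <0.5% v/v) were then added in duplicate for 24 h. MTT (0.5 mg/mL in FCS-free medium) was applied for 2 h, formazan was dissolved in DMSO, and A570 was read with 630 nm reference. Viability is % of untreated cells; CC50 by non-linear regression; mean of three experiments.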

[2] = Selectivity index, ratio of CC50 for CHO cells to IC50 for antileishmanial activity against Leishmania donovani MHOM/IN/00/DEVI promastigotes; format: toxicity; conditions: hamster, read-out: Ratio CC50/IC50
Method in brief: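 SI = CHO CC50 / promastigote IC50. Promastigotes: log-phase, Schneider's + 20% FCS, 10⁶/mL, DMSO <0.5% final, 72 h at 27 °C, MTT 4 h, A570, ≥3 experiments. CHO: complete RPMI + 10% FCS, 24 h attachment, 24 h exposure at 37 °C, MTT 0.5 mg/mL 2 h, A570/630, three experiments. Both values from non-linear regression of dose-response curves.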

[3] = Selectivity index, ratio of CC50 for CHO cells to IC50 for antitrypanosomal activity against Trypanosoma cruzi CL amastigotes overexpressing tdTomato red fluorescent protein infected in gamma-irradiated African green monkey Vero cells; format: toxicity; conditions: Chinese hamster, read-out: Ratio CC50/IC50
Method in brief: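 SI = CHO CC50 / T. cruzi IC50. CHO cells: complete RPMI + 10% FCS, 24 h attachment, then 24 h compound exposure at 37 °C, 5% CO₂, DMSO <0.5% final, in duplicate. MTT 0.5 mg/mL for 2 h, read at A570/630, three experiments. Parasites were tdTomato-labelled trypomastigotes. Both values from non-linear regression of dose-response curves.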

For `CC1Cn2c(nc([N+](=O)[O-])c2-c2ccc(Cl)cc2)O1` (centres undefined), the IC50 (Trypanosoma cruzi) was greater than 10 µM, the IC50 (Leishmania donovani) was greater than 10 µM and the CC50 at 24 h [1] was greater than 250 µM.

For `CC1Cn2c(nc([N+](=O)[O-])c2C#CC2CC2)O1` (centres undefined), the selectivity ratio [2] was 1.4, the IC50 (Trypanosoma cruzi) was 4.1 µM and the selectivity ratio [3] was 1.6. It also gave an IC50 (Leishmania donovani) of 4.59 µM and a CC50 at 24 h [1] of 6.45 µM.

Work on `CC1Cn2c(nc([N+](=O)[O-])c2-c2cccc(C(F)(F)F)c2)O1` (centres undefined) yielded an IC50 (Trypanosoma cruzi) greater than 10 µM, an IC50 (Leishmania donovani) greater than 10 µM and a CC50 at 24 h [1] greater than 250 µM.

Work on `CC1Cn2c(nc([N+](=O)[O-])c2-c2ccc(CO)cc2)O1` (centres undefined) yielded an IC50 (Trypanosoma cruzi) greater than 10 µM, an IC50 (Leishmania donovani) greater than 10 µM and a CC50 at 24 h [1] greater than 500 µM.

`Cc1ccc(-c2c([N+](=O)[O-])nc3n2CC(C)O3)s1` (centres undefined) gave an IC50 (Trypanosoma cruzi) greater than 10 µM, an IC50 (Leishmania donovani) greater than 10 µM and a CC50 at 24 h [1] greater than 125 µM.

Work on `C[C@@H]1[C@H](O)[C@@H](C)/C=C/C=C/C=C/C=C/C=C/C=C/C=C/[C@H](O[C@@H]2O[C@H](C)[C@@H](O)[C@H](N)[C@@H]2O)C[C@@H]2O[C@](O)(C[C@@H](O)C[C@@H](O)[C@H](O)CC[C@@H](O)C[C@@H](O)CC(=O)O[C@H]1C)C[C@H](O)[C@H]2C(=O)O` [AMPHOTERICIN B] yielded an IC50 (Leishmania donovani) of 0.18 µM.

Work on `CC1Cn2c(nc([N+](=O)[O-])c2-c2ccccc2)O1` (centres undefined) yielded an IC50 (Trypanosoma cruzi) greater than 10 µM, an IC50 (Leishmania donovani) greater than 10 µM and a CC50 at 24 h [1] greater than 500 µM.

For `Cc1ccc(-c2c([N+](=O)[O-])nc3n2CC(C)O3)cc1` (centres undefined), the IC50 (Trypanosoma cruzi) was greater than 10 µM, the IC50 (Leishmania donovani) was greater than 10 µM and the CC50 at 24 h [1] was greater than 250 µM.

For `CC1Cn2c(nc([N+](=O)[O-])c2C#Cc2ccc(C(C)(C)C)cc2)O1` (centres undefined), the selectivity ratio [2] was 10.8, the IC50 (Trypanosoma cruzi) was 2.86 µM and the selectivity ratio [3] was 2.3. The IC50 (Leishmania donovani) was 0.61 µM and the CC50 at 24 h [1] was 6.62 µM.

Work on `CCCOc1ccc(-c2c([N+](=O)[O-])nc3n2CC(C)O3)cc1` (centres undefined) yielded an IC50 (Trypanosoma cruzi) greater than 10 µM, an IC50 (Leishmania donovani) greater than 10 µM and a CC50 at 24 h [1] greater than 125 µM.

`CC1Cn2c(nc([N+](=O)[O-])c2-c2cccc(C#N)c2)O1` (centres undefined) gave an IC50 (Trypanosoma cruzi) greater than 10 µM, an IC50 (Leishmania donovani) greater than 10 µM and a CC50 at 24 h [1] greater than 500 µM.

`COc1cccc2c1C(=O)c1c(O)c3c(c(O)c1C2=O)C[C@@](O)(C(=O)CO)C[C@@H]3O[C@H]1C[C@H](N)[C@H](O)[C@H](C)O1` [DOXORUBICIN] gave a CC50 at 24 h [1] of 4.65 µM.

Work on `CC1Cn2c(nc([N+](=O)[O-])c2C#Cc2cccc(N)c2)O1` (centres undefined) yielded a selectivity ratio [2] of 5.2, an IC50 (Trypanosoma cruzi) of 3.63 µM and a selectivity ratio [3] of 5. The IC50 (Leishmania donovani) was 3.49 µM and the CC50 at 24 h [1] was 18.1 µM.

Work on `CC1Cn2cc([N+](=O)[O-])nc2O1` (centres undefined) yielded a selectivity ratio [2] greater than 5000, an IC50 (Trypanosoma cruzi) greater than 10 µM and an IC50 (Leishmania donovani) of 0.1 µM. For the same compound, the CC50 at 24 h [1] was greater than 500 µM.

With `CC1Cn2c(nc([N+](=O)[O-])c2C#Cc2ccc(CO)cc2)O1` (centres undefined) the selectivity ratio [2] was 2.1, the IC50 (Trypanosoma cruzi) was 1.61 µM and the selectivity ratio [3] was 5.4. For the same compound, the IC50 (Leishmania donovani) was 4.11 µM and the CC50 at 24 h [1] was 8.77 µM.

`COc1cc(-c2c([N+](=O)[O-])nc3n2CC(C)O3)cc(OC)c1OC` (centres undefined) showed an IC50 (Trypanosoma cruzi) greater than 10 µM, an IC50 (Leishmania donovani) greater than 10 µM and a CC50 at 24 h [1] greater than 125 µM.

Work on `CC1Cn2c(nc([N+](=O)[O-])c2C#Cc2ccccc2)O1` (centres undefined) yielded a selectivity ratio [2] of 1.7, an IC50 (Trypanosoma cruzi) of 1.46 µM and a selectivity ratio [3] of 2.4. For the same compound, the IC50 (Leishmania donovani) was 2.08 µM and the CC50 at 24 h [1] was 3.54 µM.

Work on `CC1Cn2c(nc([N+](=O)[O-])c2-c2ccc(OC(F)(F)F)cc2)O1` (centres undefined) yielded an IC50 (Trypanosoma cruzi) greater than 10 µM, an IC50 (Leishmania donovani) greater than 10 µM and a CC50 at 24 h [1] greater than 125 µM.

Compound `CC1Cn2c(nc([N+](=O)[O-])c2-c2ccc(C=O)cc2)O1` (centres undefined) has an IC50 (Trypanosoma cruzi) greater than 10 µM, an IC50 (Leishmania donovani) greater than 10 µM and a CC50 at 24 h [1] of 255 µM.

`Cc1ccc(C#Cc2c([N+](=O)[O-])nc3n2CC(C)O3)cc1` (centres undefined) gave a selectivity ratio [2] of 3.3, an IC50 (Trypanosoma cruzi) of 2.18 µM and a selectivity ratio [3] of 2.5. The IC50 (Leishmania donovani) was 1.66 µM and the CC50 at 24 h [1] was 5.47 µM.

With `CC1Cn2c(nc([N+](=O)[O-])c2Br)O1` (centres undefined) the selectivity ratio [2] was 1.4, the IC50 (Trypanosoma cruzi) was greater than 10 µM and the IC50 (Leishmania donovani) was 6.71 µM. It also gave a CC50 at 24 h [1] of 9.19 µM.

Work on `COc1cccc(C#Cc2c([N+](=O)[O-])nc3n2CC(C)O3)c1` (centres undefined) yielded a selectivity ratio [2] of 8.1, an IC50 (Trypanosoma cruzi) of 0.92 µM and a selectivity ratio [3] of 14. For the same compound, the IC50 (Leishmania donovani) was 1.58 µM and the CC50 at 24 h [1] was 12.9 µM.

`O=C(Cn1ccnc1[N+](=O)[O-])NCc1ccccc1` [BENZNIDAZOLE] gave an IC50 (Trypanosoma cruzi) of 2.31 µM.
